Assay [1] deals with T1, Tubulin (Homo sapiens) (UniProt P68371+Q9H4B7+P0DPH7+P68366+Q13509+Q71U36+P04350+Q3ZCM7+P07437+P68363+Q9BQE3+Q6PEY2+Q13885+Q9BVA1+Q9BUF5). Nature of the assay: Induction of microtubule stabilization in human HEK293-A cells assessed as fold change in cellular acetylated alpha-tubulin level at 1 uM incubated for 4 hrs by ELISA relative to cevipabulin. Type of assay: cell-based. The method, boiled down:
(§1)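 QBI293 cells (2 × 10^5/well) treated 4 h with compound or DMSO vehicle; AcTub in whole-cell extracts measured by ELISA with BCA protein normalization. Fold-change in AcTub relative to DMSO then expressed against change produced by positive-control reference compound at 100 nM run alongside, to correct day-to-day responsiveness.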

In assay [2] the target is T1, Tubulin (Homo sapiens). Nature of the assay: Induction of microtubule stabilization in human HEK293-A cells assessed as fold change as increase in cellular acetylated alpha-tubulin level at 1 uM incubated for 4 hrs by ELISA relative to control. Type of assay: cell-based. The method, boiled down: (§2)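 QBI293 cells (2 × 10^5/well) plated overnight, then fresh medium with compound (from 4–20 mM DMSO stocks) or vehicle (0.25–0.3% DMSO) for 4 h. Whole-cell extracts normalized by BCA protein; AcTub and total α-tubulin quantified by ELISA, as fold-change versus DMSO cells; one-way ANOVA.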
In general terms: In an ELISA, binding on a coated surface is turned into a signal by an enzyme label.

Assay [3] has as its target T1, Tubulin (Homo sapiens). Nature of the assay: Induction of microtubule stabilization in human HEK293-A cells assessed as fold change in total alpha-tubulin level reduction at 1 uM incubated for 4 hrs by ELISA relative to control. Format: cell-based. The method, boiled down: as §2
Assay [4] concerns the target T1, Tubulin (Homo sapiens). Nature of the assay: Induction of microtubule stabilization in human HEK293-A cells assessed as fold change in total alpha-tubulin level reduction at 10 uM incubated for 4 hrs by ELISA relative to control. Type of assay: cell-based. The gist of the method:
as §2

The target of assay [5] is T1, Tubulin (Homo sapiens). Nature of the assay: Induction of microtubule stabilization in human HEK293-A cells assessed as fold change in cellular acetylated alpha-tubulin level at 10 uM incubated for 4 hrs by ELISA relative to cevipabulin. Format: cell-based. The gist of the method:
as §1

The target in assay [6] is T1, Tubulin (Homo sapiens). Nature of the assay: Induction of microtubule stabilization in human HEK293-A cells assessed as fold change as increase in cellular acetylated alpha-tubulin level at 10 uM incubated for 4 hrs by ELISA relative to control. Type of assay: cell-based. The gist of the method:
as §2

A further assay has as its system Mus musculus. Kind of assay: Binding affinity to microtubule in CD-1 mouse brain assessed as increase in de-tyrosinated alpha-tubulin level at 1 mg/kg, ip qd for 2 days […]. To be noted: time 2.0 day. Format: organism-based. The method, boiled down:
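CD-1 mice (n = 4 per group) got two i.p. doses 1 mg/kg, about 24 h apart, from DMSO stock diluted into 30% Kolliphor EL in PBS pH 7.4; vehicle controls. Cortex and hippocampus taken 4 h after second dose, homogenized in RIPA with protease inhibitors, PMSF, 3 μM trichostatin A; equal protein western blot for Glu-tubulin, α-tubulin, GAPDH; infrared imaging; GluTub/α-Tub ratio versus vehicle.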

The test system of assay [7] is Primary cortical neuron. Kind of assay: Induction of microtubule stabilization in mouse Primary cortical neuron cells assessed as prevention of okadaic acid induced microtubule collapse by measuring cellular acetylated alpha-tubulin level at 10 uM incubated for 8 hrs by ELISA. Format: cell-based. The gist of the method: (§3)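 Embryonic dissociated cortical neurons (mouse or rat) plated 3 × 10^5/well on poly-D-lysine, grown 10 days, then treated 8 h with 15 nM okadaic acid plus compound or vehicle (0.25% DMSO). Homogenate AcTub measured by ELISA; one-way ANOVA versus vehicle without okadaic acid.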

The subject of assay [8] is Primary cortical neuron. Kind of assay: Induction of microtubule stabilization in rat Primary cortical neuron cells assessed as prevention of okadaic acid induced microtubule collapse by measuring cellular acetylated alpha-tubulin level at 1 uM incubated for 8 hrs by ELISA. Type of assay: cell-based. The method, boiled down: as §3

Activity calls are given as the source filed them. The rule behind the calls is not given here.

For `CO[C@H]1C[C@H]2CC[C@@H](C1)N2c1c(-c2ccc(F)cc2F)c(Cl)nc2ncnn12`, the fold change (FC) on Tubulin (Homo sapiens) [1] amounted to 0.54; on Tubulin (Homo sapiens) [2], 3.65; on Tubulin (Homo sapiens) [3] it was 1.12; on Tubulin (Homo sapiens) [4], 1.38; on Tubulin (Homo sapiens) [5], 1.11; at Tubulin (Homo sapiens) [6], 7.43. Turning to `C[C@@H](Nc1c(-c2c(F)cc(C#CCCN(C)C)cc2F)c(Cl)nc2ncnn12)C(C)(C)C`, the outcome in the assay on Mus musculus and in the assay with Primary cortical neuron [7] was Active.

For `C[C@@H](Nc1c(-c2c(F)cc(C#N)cc2F)c(Cl)nc2ncnn12)C(C)(C)C`, the result in the assay with Mus musculus was Active.

`C[C@@H](Nc1c(-c2c(F)cc(F)cc2F)c(Cl)nc2ncnn12)C1CC1`: the fold change (FC) on Tubulin (Homo sapiens) [3] came to 1.11. As to `C[C@@H](Nc1c(-c2c(F)cc(C#CCCO)cc2F)c(Cl)nc2ncnn12)C(C)(C)C`, the outcome in the assay with Mus musculus and in the assay with Primary cortical neuron [7] was Active. Turning to `C[C@@H](Nc1c(-c2c(F)cc(F)cc2F)c(Cl)nc2ncnn12)C1(C)N=N1`, the fold change (FC) at Tubulin (Homo sapiens) [5] amounted to 0.33. Consider `CC(C)[C@@H](C)Nc1c(-c2c(F)cc(C#CCCCO)cc2F)c(Cl)nc2ncnn12`, for which the outcome in the assay on Primary cortical neuron [7] was Active.

For the molecule `C[C@@H](Nc1c(-c2c(F)cc(OCCCN(C)C)cc2F)c(Cl)nc2ncnn12)C(C)(C)C`, the outcome in the assay with Primary cortical neuron [7] was Active. In the case of `CC(C)[C@@H](C)Nc1c(-c2c(F)cc(F)cc2F)c(Cl)nc2ncnn12`, the result in the assay on Primary cortical neuron [7] and in the assay with Primary cortical neuron [8] was Active.

`C[C@@H](Nc1c(-c2c(F)cc(C#CCCCO)cc2F)c(Cl)nc2ncnn12)C(C)(C)C`: the outcome in the assay on Primary cortical neuron [7] was Active.

On to `C[C@@H](Nc1c(-c2c(F)cc(OCCCO)cc2F)c(Cl)nc2ncnn12)C(C)(C)C`, for which, in the assay on Primary cortical neuron [7], the result was inactive.

Take `CC(C)[C@@H](C)Nc1c(-c2c(F)cc(C#CCCO)cc2F)c(Cl)nc2ncnn12`: the outcome in the assay on Primary cortical neuron [7] was Active. For the molecule `CC(C)[C@@H](Nc1c(-c2c(F)cc(F)cc2F)c(Cl)nc2ncnn12)C(F)(F)F`, in the assay with Primary cortical neuron [8], the result was inactive. Take `CC(C)[C@H](Nc1c(-c2c(F)cc(F)cc2F)c(Cl)nc2ncnn12)C(F)(F)F`: the outcome with Primary cortical neuron [8] was inactive.

The values above are taken from ChEMBL document CHEMBL5316271, “Microtubule-Stabilizing 1,2,4-Triazolo[1,5-a]pyrimidines as Candidate Therapeutics for Neurodegenerative Disease: Matched Molecular Pair Analyses and Computational Studies Reveal New Structure-Activity Insights” (J Med Chem, 2023).
